Results taken from paper PMC11439047 (Nature Communications, 2024).
Changes are numbered by the printed parent chain.

Columns and labels:
[1] = target: T1, P2X1 receptor K215A (Homo sapiens, UniProt P51575, K215A); experiment: Saturation radioligand binding with [3H]-α,β-methylene ATP
T1 sequence (P51575 1-399 K215A): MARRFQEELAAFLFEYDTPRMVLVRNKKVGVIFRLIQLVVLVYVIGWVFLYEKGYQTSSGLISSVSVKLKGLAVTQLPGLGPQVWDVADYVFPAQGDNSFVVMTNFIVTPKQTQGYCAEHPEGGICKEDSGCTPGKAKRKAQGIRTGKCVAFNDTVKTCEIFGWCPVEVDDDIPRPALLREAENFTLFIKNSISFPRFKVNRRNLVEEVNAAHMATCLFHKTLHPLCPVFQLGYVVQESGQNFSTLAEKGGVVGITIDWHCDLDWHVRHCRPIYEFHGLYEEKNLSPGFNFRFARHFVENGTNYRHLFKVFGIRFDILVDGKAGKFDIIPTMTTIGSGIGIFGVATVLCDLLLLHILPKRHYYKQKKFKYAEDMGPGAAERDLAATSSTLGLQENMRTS
How it was run: (§1)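 Whole HEK293 Flp-In T-REx cells stably expressing receptor, tetracycline-induced (150 ng/ml, 2 days), 15,000 cells/well, washed in HEPES binding buffer pH 7.4 with Ca2+/Mg2+. Increasing [3H]-α,β-methylene ATP added, 3 h room temperature with gentle agitation; non-specific binding with 10 μM ATP. Ice-cold 0.9% NaCl washes, scintillation counting (CCPM). Specific binding fitted one-site; values above 300 nM termed not defined.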

[2] = target: T2, P2X1 receptor E122A (Homo sapiens, UniProt P51575, E122A); experiment: Calcium ion influx assay; format: cell-based
T2 sequence (P51575 1-399 E122A): T1 sequence (P51575 1-399 K215A) with E122A, A215K
How it was run: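 Tetracycline-induced (150 ng/mL, 2 days) stable HEK293 Flp-In T-REx cells at 15,000 cells/well, loaded with Fluo-8 for 1 h at 37 °C in probenecid-containing HEPES buffer, pH 7.4. Then 30 min buffer incubation, 20 s baseline, agonist addition and 2 min reading (ex 485/em 525 nm). Max-minus-min fluorescence normalised to 10 µM ionomycin, rescaled 0–100. Constrained four-parameter fit; EC50 per experiment; four independent experiments, triplicate.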

[3] = target: T3, WT-P2X1 receptor (Homo sapiens, UniProt P51575); experiment: Calcium ion influx assay; format: cell-based; settings: read-out: potency; WT-P2X1, Fig. 4B
T3 sequence (P51575 1-399): T1 sequence (P51575 1-399 K215A) with A215K

[4] = target: T4, P2X1 receptor L218T (Homo sapiens, UniProt P51575, L218T); experiment: Saturation radioligand binding with [3H]-α,β-methylene ATP
T4 sequence (P51575 1-399 L218T): T1 sequence (P51575 1-399 K215A) with A215K, L218T
How it was run: as §1

Structure (SMILES): Nc1ncnc2c1ncn2[C@@H]1O[C@H](COP(=O)(O)CP(=O)(O)OP(=O)(O)O)[C@@H](O)[C@H]1O [α,β-methylene ATP]
- binding affinity compared to WT-P2X1 [1]: similar
- fold decrease in potency compared to WT-P2X1 [2]: 18.5 fold
- EC50 [3]: 99 nM
- binding affinity compared to WT-P2X1 [4]: similar
